# Assay outcomes: PubChem, The Scripps Research Institute Molecular Screening Center
# Shown are actives, neighbours in structure and some others; about 2.9% of the full set was active somewhere.
# CHO-K1 Ca antag = M1 antagonist counterscreen hit in parental CHO-K1 cells. ATP-induced calcium, Fluo-8 fluorescence. inhibition, % at 3 µM. actives 0.6% (n = 360,000). AID 602250;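 active = inhibition above a per-plate cutoff, the plate's mean sample inhibition plus 3 SD, cut at about 24% in these data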;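 also: 0% = DMSO plus EC80 ATP and 100% = DMSO alone without ATP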
# CHO parental Ca = counter-screen for OX1R antagonists: effect in parental CHO cells; parental CHO-K1, ATP-induced calcium, Fluo-8 fluorescence; inhibition, % at 5.6 µM; actives 0.63% (n = 330,000);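 active = inhibition above that plate's mean sample inhibition plus 3 SD, cut at about 26% in these data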;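 also: 0% = ATP-challenged DMSO wells and 100% = DMSO wells without ATP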
#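 Assay system: untransfected parental CHO cell line. Also added: ATP agonist challenge. Dosing: one dose, 5.6 µM nominal. Measured by: Fluo-8 fluorescence. Read-out: % inhibition. Benchmarks: ATP wells versus no-ATP DMSO wells. Repeats: no replicates.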
# M1 ag parental = nonselective activator or artifact in parental CHO-K1 cells | Fluo-8 calcium fluorescence; scaled to maximal ATP response, vehicle zero | activation, % at 3 µM | actives 0.48% (n = 360,000) | AID 602248; in the data active = activation above about 15%;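 also: untransfected CHO-K1 host cells lacking M1 receptor as counterscreen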
# OX1R antag-1 = antagonists of human orexin 1 receptor (OX1R). O43613. OX1R-expressing cells, FRET antagonist read-out. inhibition, % at 6.6 µM. actives 1.8% (n = 330,000). AID 485270; in the data active = inhibition mostly above about 38%, no sharp cut-off; inactive = mostly below about 40%;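 also: 0% = agonist challenge alone and 100% = reference antagonist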
# Target sequence (O43613 whole entry, looked up): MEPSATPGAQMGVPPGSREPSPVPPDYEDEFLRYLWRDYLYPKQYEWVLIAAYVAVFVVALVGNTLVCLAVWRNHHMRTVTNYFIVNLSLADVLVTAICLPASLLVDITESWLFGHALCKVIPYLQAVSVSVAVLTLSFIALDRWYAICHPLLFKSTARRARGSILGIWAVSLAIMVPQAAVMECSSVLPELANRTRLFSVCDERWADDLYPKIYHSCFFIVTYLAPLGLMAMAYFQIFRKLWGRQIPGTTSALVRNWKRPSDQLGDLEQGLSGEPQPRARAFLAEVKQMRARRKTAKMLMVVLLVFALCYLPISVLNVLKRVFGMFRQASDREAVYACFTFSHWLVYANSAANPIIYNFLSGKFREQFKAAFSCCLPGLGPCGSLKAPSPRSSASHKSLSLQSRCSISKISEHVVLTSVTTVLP
# CHO-K1 Ca PAM = counter-screen for M1 PAMs: effect in parental CHO-K1 cells. AID 602247. ATP EC20, Fluo-8 calcium fluorescence; 0% at ATP EC20, 100% at ATP max. actives 0.02% (n = 360,000). activation, % at 3 µM;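 active = activation above the run cutoff, the mean activation of all test compounds plus 3 SD, cut at about 40% in these data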;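 also: peak over basal fluorescence ratio in a 140 s read after ATP addition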
# OX1R antag-2 = antagonists of human orexin 1 receptor; O43613; actives 0.43% (n = 330,000); CHO/OX1R cells, Fluo-8 calcium fluorescence, orexin A; inhibition, % at 5 µM; AID 434989;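 active = inhibition above its plate's threshold, mean inhibition of all tested compounds on the plate plus 3 SD, cut at about 37% in these data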;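 also: 0% = orexin A challenge wells and 100% = SB-334867-A antagonist wells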
# * = called active by the depositor; nt = not tested or not shown.
SMILES,CHO-K1 Ca antag,CHO parental Ca,M1 ag parental,OX1R antag-1,CHO-K1 Ca PAM,OX1R antag-2
O=C(NCc1ccccc1)c1cc(C2COCCN2C(=O)C/C=C/c2ccccc2)on1 (centres undefined),-8.4,nt,2.2,nt,7.9,nt
Cc1ccc(C)c(NC(=O)COC(=O)c2cccc(S(=O)(=O)N3CCCC3)c2)c1,-6.2,nt,1.7,nt,11.6,nt
COc1ccc(CCNC(=O)c2cc(-c3ccncc3)nc3c(Cl)cccc23)cc1OC,-4.3,-36.0,5.0,38.8,-14.7,-33.5
Clc1ccc(C2=Nn3c(nnc3-c3cccnc3)SC2)s1,26.6*,-6.3,-0.1,6.3,-5.3,-20.7
COc1ccc(NC(=O)c2cc(-c3cc(C)cc(C)c3O)n[nH]2)cc1Cl,21.4,14.6,5.5,78.6*,2.5,7.8
CCCOc1ccc(C(=O)NNC(=S)NC(=O)c2ccccc2)cc1,42.2*,56.0*,105.0*,0.2,-39.2,77.8*
CN1CCN(C(CNC(=O)C(=O)NC2CCCC2)c2ccc(F)cc2)CC1 (centres undefined),52.5*,-2.8,0.0,3.3,-3.4,-33.1
O=C(NNC(=O)C1CCCO1)c1ccccc1Cl (centres undefined),4.7,-2.7,0.2,16.5,-4.4,0.7
Cc1nn(-c2ccc(F)cc2)c2nc(N)c(C#N)c(-c3ccc(O)c(O)c3)c12,7.1,nt,2.0,nt,-2.7,nt
CCOCCCNC(=O)C(Cc1ccccc1)NS(=O)(=O)c1cccc2nsnc12 (centres undefined),-12.9,-20.1,4.2,38.7,28.6,-3.8
COCCNC(=O)Cc1ccc(F)cc1,-12.1,-5.7,0.5,-1.1,19.3,-0.1
CC(C)c1ccc(C2c3[nH]c4ccccc4c3C[C@H]3C(=O)N(c4ccccc4C(=O)N4CCC[C@H]4C(=O)O)C(=O)N23)cc1 (some centres undefined),25.1*,-4.0,0.0,1.1,-16.8,0.9
O=C(NC1CCCCC1)Sc1ccc(Cl)cc1,23.8*,11.3,0.0,4.0,-4.5,-9.1
COc1cc(OC)cc(C(=O)NCCN2C(=O)S/C(=C\c3cccs3)C2=O)c1,15.4,7.3,11.8,35.1*,-2.6,-6.9
COC(=O)C1CCCN1S(=O)(=O)c1ccc([N+](=O)[O-])cc1 (centres undefined),-11.1,17.9,0.8,36.0*,8.2,-0.1
O=C(NCCN1C(=O)S/C(=C\c2ccc(OC(F)F)cc2)C1=O)[C@@H]1CCCN1C(=O)c1cccs1,9.1,-31.3,20.5*,16.7,0.6,-8.5
Cc1c(=O)n(OCc2cccc(F)c2)c2ccccc2[n+]1[O-],0.6,-13.1,0.3,41.5*,15.4,-17.1
COc1ccc(/C=C2\N=C(SC)NC2=O)cc1,-1.6,-2.5,0.7,20.9,6.2,11.8
CC(=O)c1ccc(NS(=O)(=O)c2ccc(C)cc2)cc1,26.8*,-12.7,-0.2,33.2,-5.7,-17.8
O=C(O)c1ccccc1-c1ccc([N+](=O)[O-])cc1Cl,-1.8,nt,-0.2,nt,3.3,nt
C=CCn1c(=O)[nH]c2nc3cc(N=CN(C)C)c(C)cc3nc2c1=O,-7.0,-0.5,1.7,73.2*,10.1,0.7
CCNC(=O)NC(=O)c1csc([N+](=O)[O-])c1,-7.0,-14.0,2.9,40.2*,12.8,-10.5
Cc1csc(=NC(=O)c2ccccc2)n1Cc1ccco1,-2.0,-15.5,-0.4,7.6,8.5,-22.0
CCn1c2ccccc2c2nnc(SCCCn3c(=O)[nH]c4ccccc43)nc21,-24.3,-34.2,2.9,35.5*,13.8,-29.5
COc1ccc(OC)c(Nc2nc(N(C)c3ccccc3)nc(N)c2[N+](=O)[O-])c1,-2.9,-5.9,0.3,20.4,-4.0,-23.3
SMILES,CHO-K1 Ca antag,CHO parental Ca,M1 ag parental,OX1R antag-1,CHO-K1 Ca PAM,OX1R antag-2
O=[N+]([O-])c1ccc(Sc2n[nH]c(-c3ccccc3)n2)nc1,-1.8,-6.3,0.2,74.0*,-1.4,-11.7
Cc1cc(C(C#N)c2cccc(Cl)c2)n2ncnc2n1 (centres undefined),0.4,-6.8,3.3,76.0*,3.0,0.0
CC(C)(C)[C@H]1C=C(C(N)=O)O[C@@H](OCc2ccc(CO)cc2)C1,-12.4,8.5,1.0,15.9,10.3,-17.2
O=C(/C=C/c1ccccc1Cl)NCc1ccccc1,-9.1,-4.8,2.4,27.6,18.6,-22.5
O=C(COc1ccccc1)Nc1cccc(-c2nnc(-c3ccccc3)o2)c1,5.6,-6.5,3.6,61.7,8.8,-7.9
Cc1cccc(C(=O)Nc2ccc(N3CCN(C(=O)c4ccco4)CC3)cc2)c1,-21.2,-18.4,3.4,14.2,8.3,-21.4
CCC(CC)C(=O)N(C)c1c(C)nc2c(OCc3ccccc3C(=O)OC)cccn12,10.6,nt,0.7,nt,-14.2,nt
CSc1cccc(NC(=O)C(=O)NCc2ccccc2)c1,1.0,28.4*,-0.5,11.0,4.0,-8.9
CC(=O)c1cn(-c2ccc([N+](=O)[O-])cc2)c(=O)n(C)c1=O,-16.1,-7.8,0.7,39.4*,12.1,-7.8
O=C(CNC(=O)c1ccco1)N=Nc1c(O)[nH]c2ccc([N+](=O)[O-])cc12,-17.9,2.5,0.6,62.7*,3.6,-2.6
CCn1c(C)nc2cc(C(=O)OC(C(F)(F)C(F)F)C(F)(F)C(F)F)ccc21,44.9*,25.6,13.9,31.9,-11.1,65.8*
COCCn1c(SCC(=O)N2CCCc3ccccc32)nc2c(c1=O)SC(C)C2 (centres undefined),-8.7,-17.6,0.2,19.8,4.4,-29.4
N#CC1CC(c2ccccc2)=NN1c1ccccc1[N+](=O)[O-] (centres undefined),23.8*,-10.2,-0.1,24.2,-12.8,-16.6
Cc1ccc(NC(=O)C(=O)NCC2CCCN2S(=O)(=O)c2cccs2)cc1C (centres undefined),-5.5,10.1,6.0,9.0,28.6,-13.0
CCn1c(SCc2cccc(C)c2)nnc1-c1ccc(C)cc1,-2.7,-14.3,16.2*,12.3,18.7,-15.8
Cn1c(=O)oc2cc(S(=O)(=O)N3CCC(C(=O)NCc4ccccc4)CC3)ccc21,-3.7,-3.3,0.4,-1.0,13.4,-5.2
CSc1ccc(S(=O)(=O)NCC(=O)OCC(=O)NCCc2ccccc2)cc1[N+](=O)[O-],-5.2,-19.3,3.2,36.8*,15.1,-21.6
O=C(Nc1cccc(Br)c1)c1ccc2c(c1)SC1=NS(=O)(=O)CCN12,6.9,7.1,-0.2,3.6,-3.9,-0.3
CCCCCCCCCCCCCCCC[N+](C)(C)CCN(Cc1ccc(OC)cc1)c1ncccn1,-9.9,64.2*,0.0,6.6,30.8,46.2*
O=C1CN(S(=O)(=O)c2ccc(F)cc2)c2ccccc2N1,27.6*,-2.1,0.2,29.5,-9.4,0.7
O=C(OCCOc1cccc(Cl)c1)c1cc(S(=O)(=O)N2CCOCC2)ccc1F,-10.3,-2.8,6.4,22.1,3.0,-15.7
